Measurements reported in article PMC2755634 (Clinical cancer research : an official journal of the …, 2009).

Experiments:
HepG2 cells = assay: MTT cell viability assay; assay type: cell-based, human; details: 0−100 μM, data not shown
Procedure, shortened: (§1)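 Viability was read as MTT tetrazolium reduction in confluent HepG2 (RPMI 1640) or LS180 (Eagle's MEM with Earle's balanced salts) cells at 37 °C, 5% CO2. Test compound was given at 0–100 µmol/L from DMSO stock; final DMSO ≤0.1%.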

LS180 cells = assay: MTT cell viability assay; assay type: cell-based, human; details: 0−100 μM, data not shown
Procedure, shortened: as §1

[1] = system: CYP1A1, CYP1A2, CYP1B1 (EROD activity); assay: EROD activity in intact HepG2 cells; assay type: cell-based, human; details: 24 hours; for inhibition of TCDD (PAH)-induced EROD activity: 50 μM compound + 250 pmol TCDD; for induction of EROD activity: 50 μM compound alone
CYP1A1 = target: T1, CYP1A1 (Homo sapiens, UniProt P04798); assay: Recombinant CYP1A1 Supersomes EROD activity; assay type: biochemical; details: for change of Vmax with increasing compound concentration / nature of CYP1A1 inhibition (Michaelis-Menten kinetic analysis): recombinant CYP1A1 Supersomes
T1 sequence (P04798 1-512): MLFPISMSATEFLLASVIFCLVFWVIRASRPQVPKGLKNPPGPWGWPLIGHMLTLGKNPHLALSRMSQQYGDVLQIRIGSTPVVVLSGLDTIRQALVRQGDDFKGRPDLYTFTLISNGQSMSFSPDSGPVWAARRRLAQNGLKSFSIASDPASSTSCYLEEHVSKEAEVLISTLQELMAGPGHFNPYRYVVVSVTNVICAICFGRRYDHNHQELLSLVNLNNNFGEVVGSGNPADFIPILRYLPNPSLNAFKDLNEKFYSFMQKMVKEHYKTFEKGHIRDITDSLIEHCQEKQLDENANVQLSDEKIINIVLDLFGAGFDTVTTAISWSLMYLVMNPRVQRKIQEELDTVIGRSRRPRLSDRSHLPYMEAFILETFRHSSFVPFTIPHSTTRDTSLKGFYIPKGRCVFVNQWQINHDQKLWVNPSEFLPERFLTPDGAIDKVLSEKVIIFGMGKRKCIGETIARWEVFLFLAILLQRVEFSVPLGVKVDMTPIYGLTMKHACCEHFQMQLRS

CYP1B1 = target: T2, CYP1B1 (Homo sapiens, UniProt Q16678); assay: Recombinant CYP1B1 Supersomes EROD activity; assay type: biochemical
T2 sequence (Q16678 1-543): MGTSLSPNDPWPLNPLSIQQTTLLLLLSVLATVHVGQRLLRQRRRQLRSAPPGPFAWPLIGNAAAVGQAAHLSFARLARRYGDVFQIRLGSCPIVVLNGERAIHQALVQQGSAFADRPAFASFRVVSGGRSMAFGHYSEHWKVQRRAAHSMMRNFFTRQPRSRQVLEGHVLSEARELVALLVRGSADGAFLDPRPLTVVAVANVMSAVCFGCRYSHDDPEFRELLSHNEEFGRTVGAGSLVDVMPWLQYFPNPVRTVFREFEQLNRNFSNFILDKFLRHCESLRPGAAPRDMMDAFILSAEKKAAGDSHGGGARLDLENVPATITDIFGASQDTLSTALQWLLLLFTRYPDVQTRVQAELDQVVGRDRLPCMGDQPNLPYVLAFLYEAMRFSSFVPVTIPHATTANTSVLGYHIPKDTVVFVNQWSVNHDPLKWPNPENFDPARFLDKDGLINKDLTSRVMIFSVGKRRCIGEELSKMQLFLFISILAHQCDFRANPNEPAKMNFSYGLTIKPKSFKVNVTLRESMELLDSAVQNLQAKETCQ

CYP1A2 = target: T3, CYP1A2 (Homo sapiens, UniProt P05177); assay: Recombinant CYP1A2 Supersomes EROD activity; assay type: biochemical
T3 sequence (P05177 1-516): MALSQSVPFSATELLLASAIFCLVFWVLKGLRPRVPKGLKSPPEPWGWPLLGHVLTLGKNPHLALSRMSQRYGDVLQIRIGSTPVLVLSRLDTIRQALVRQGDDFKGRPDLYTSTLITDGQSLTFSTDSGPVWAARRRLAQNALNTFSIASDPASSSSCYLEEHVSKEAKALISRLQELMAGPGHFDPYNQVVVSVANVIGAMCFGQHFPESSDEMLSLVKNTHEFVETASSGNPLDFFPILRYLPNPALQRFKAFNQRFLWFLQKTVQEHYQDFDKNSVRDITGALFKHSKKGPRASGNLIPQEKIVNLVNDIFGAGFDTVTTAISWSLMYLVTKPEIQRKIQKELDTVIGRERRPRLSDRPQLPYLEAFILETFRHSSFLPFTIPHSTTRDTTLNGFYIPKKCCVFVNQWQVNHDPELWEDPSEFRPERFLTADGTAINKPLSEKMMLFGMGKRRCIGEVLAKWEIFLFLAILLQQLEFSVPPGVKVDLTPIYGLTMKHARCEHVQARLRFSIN

G6PD mRNA = G6PD mRNA expression by RT-PCR in HepG2 cells; assay type: cell-based, human; details: 50 μM, 24 hours, over 18S RNA control
CYP1A1 mRNA [2] = assay: CYP1A1 mRNA expression by RT-PCR in HepG2 cells; details: co-treatment with 250 pmol TCDD or 1 μM DMBA, 24 hours
CYP1A2 mRNA [3] = assay: CYP1A2 mRNA expression by RT-PCR in HepG2 cells; details: co-treatment with 250 pmol TCDD or 1 μM DMBA, 24 hours
CYP1B1 mRNA [4] = assay: CYP1B1 mRNA expression by RT-PCR in HepG2 cells; details: 24 hours; for effect on TCDD- and DMBA-induced CYP1B1 mRNA expression: co-treatment with 250 pmol TCDD or 1 μM DMBA
CYP1A1 mRNA [5] = assay: CYP1A1 mRNA expression by RT-PCR in LS180 cells; details: co-treatment with 250 pmol TCDD or 1 μM DMBA, 24 hours
CYP1A2 mRNA [6] = assay: CYP1A2 mRNA expression by RT-PCR in LS180 cells; details: co-treatment with 250 pmol TCDD or 1 μM DMBA, 24 hours
CYP1B1 mRNA [7] = assay: CYP1B1 mRNA expression by RT-PCR in LS180 cells; details: 24 hours; for effect on TCDD- and DMBA-induced CYP1B1 mRNA expression: co-treatment with 250 pmol TCDD or 1 μM DMBA
[8] = system: CYP1A1 heterogeneous nuclear RNA (hnCYP1A1); assay: CYP1A1 gene transcription rate; details: HepG2; co-treatment with 250 pmol TCDD or 1 μM DMBA
[9] = system: CYP1A1 heterogeneous nuclear RNA (hnCYP1A1)
phase II genes = assay: Phase II gene expression; assay type: cell-based, human; details: RT-PCR
[10] = rats; cited from earlier work
[11] = target: T4, aryl hydrocarbon receptor (AhR) (Homo sapiens, UniProt P35869); assay: Chromatin immunoprecipitation; details: HepG2; 50 μM compound + 10 nmol TCDD; 90 minutes; TCDD alone 6.2-fold
T4 sequence (P35869 11-848): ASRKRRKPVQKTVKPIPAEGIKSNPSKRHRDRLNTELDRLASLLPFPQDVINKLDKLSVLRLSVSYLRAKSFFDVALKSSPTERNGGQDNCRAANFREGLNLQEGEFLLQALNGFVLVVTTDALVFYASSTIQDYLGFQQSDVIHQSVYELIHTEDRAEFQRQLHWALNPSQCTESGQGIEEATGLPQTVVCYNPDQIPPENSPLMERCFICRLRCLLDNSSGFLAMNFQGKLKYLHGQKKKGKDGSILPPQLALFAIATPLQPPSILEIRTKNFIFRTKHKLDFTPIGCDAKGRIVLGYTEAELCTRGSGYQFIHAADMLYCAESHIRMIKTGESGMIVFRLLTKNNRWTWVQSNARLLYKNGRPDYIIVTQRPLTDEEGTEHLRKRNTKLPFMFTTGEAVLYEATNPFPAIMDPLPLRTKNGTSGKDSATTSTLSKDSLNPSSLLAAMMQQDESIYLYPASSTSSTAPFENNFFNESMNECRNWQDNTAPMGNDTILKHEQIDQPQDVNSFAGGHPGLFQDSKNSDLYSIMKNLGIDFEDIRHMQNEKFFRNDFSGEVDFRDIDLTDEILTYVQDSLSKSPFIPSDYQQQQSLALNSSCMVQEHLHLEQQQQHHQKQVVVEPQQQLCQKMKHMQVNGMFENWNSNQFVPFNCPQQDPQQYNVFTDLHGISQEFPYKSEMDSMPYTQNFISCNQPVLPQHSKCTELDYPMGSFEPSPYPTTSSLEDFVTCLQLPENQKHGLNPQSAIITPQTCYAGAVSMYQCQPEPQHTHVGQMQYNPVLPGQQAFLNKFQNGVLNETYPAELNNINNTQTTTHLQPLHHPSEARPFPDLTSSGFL

[12] = system: catalase and glutathione reductase; details: 25 μM; cited from earlier work

Structure (SMILES): CC1=C(CC(=O)Oc2ccc(-c3cc(=S)ss3)cc2)c2cc(F)ccc2/C1=C\c1ccc([S+](C)[O-])cc1 (stereo not shown) [ACS 18, (Z)-5-Fluoro-2-methyl-1-[[4-(methylsulfinyl)phenyl]-methylene]-1H-indene-3-acetic acid 4-(5-thioxo-5H-[1,2]dithiol-3-yl)-phenyl ester]
- cell viability (MTT) (HepG2 cells): non-toxic
- cell viability (MTT) (LS180 cells): non-toxic
- inhibition of TCDD (PAH)-induced EROD activity [1]: inhibited
- induction of EROD activity [1]: 0.46 +/− 0.01 pmoles/min/well
- IC50 (CYP1A1): 40 nM
- change of Vmax with increasing compound concentration (CYP1A1): unchanged
- nature of CYP1A1 inhibition (Michaelis-Menten kinetic analysis) (CYP1A1): competitive
- IC50 (CYP1B1): 230 nM
- IC50 (CYP1A2): 3100 nM
- increase in G6PD mRNA expression (G6PD mRNA): 1.5 fold
- effect on TCDD- and DMBA-induced CYP1A1 mRNA expression (CYP1A1 mRNA [2]): similar
- effect on TCDD- and DMBA-induced CYP1A2 mRNA expression (CYP1A2 mRNA [3]): similar
- effect on TCDD- and DMBA-induced CYP1B1 mRNA expression (CYP1B1 mRNA [4]): similar
- effect on TCDD- and DMBA-induced CYP1A1 mRNA expression (CYP1A1 mRNA [5]): similar
- effect on TCDD- and DMBA-induced CYP1A2 mRNA expression (CYP1A2 mRNA [6]): similar
- effect on TCDD- and DMBA-induced CYP1B1 mRNA expression (CYP1B1 mRNA [7]): similar
- effect on TCDD- and DMBA-stimulated hnCYP1A1 expression [8]: similar

Structure (SMILES): Cc1c2ccccc2c(C)c2c1ccc1ccccc12 [DMBA]
- fold increase in hnCYP1A1 expression over DMSO control levels [9]: 12 fold
- fold increase in CYP1B1 mRNA expression compared to DMSO controls (CYP1B1 mRNA [4]; TCDD 250 pmol, DMBA 1 μM): 8.4 fold
- fold increase in CYP1B1 mRNA expression compared to DMSO controls (CYP1B1 mRNA [7]; TCDD 250 pmol, DMBA 1 μM): 2.5 fold

Structure (SMILES): [Na+].[SH-] [NaHS]
- inhibition of TCDD (PAH)-induced EROD activity [1]: not inhibited

Structure (SMILES): O=C(Cc1ccccc1Nc1c(Cl)cccc1Cl)Oc1ccc(-c2cc(=S)ss2)cc1 [ACS 15, 2-[(2,6-dichlorophenyl)amino]benzeneacetic acid 4-(3H-1,2,dithiol-3-thione-5-yl)phenyl ester]
- cell viability (MTT) (HepG2 cells): non-toxic
- cell viability (MTT) (LS180 cells): non-toxic
- inhibition of TCDD (PAH)-induced EROD activity [1]: inhibited
- change of Vmax with increasing compound concentration (CYP1A1): unchanged
- nature of CYP1A1 inhibition (Michaelis-Menten kinetic analysis) (CYP1A1): competitive
- effect on phase II gene expression (phase II genes): No significant increases
- less gastro-intestinal damage than diclofenac [10]: > 90%
- effect on TCDD- and DMBA-induced CYP1A1 mRNA expression (CYP1A1 mRNA [2]): inhibited in a concentration-dependent manner
- effect on TCDD- and DMBA-induced CYP1A2 mRNA expression (CYP1A2 mRNA [3]): inhibited in a concentration-dependent manner
- effect on TCDD- and DMBA-induced CYP1B1 mRNA expression (CYP1B1 mRNA [4]): inhibited in a concentration-dependent manner
- effect on TCDD- and DMBA-induced CYP1A1 mRNA expression (CYP1A1 mRNA [5]): inhibited in a concentration-dependent manner
- effect on TCDD- and DMBA-induced CYP1A2 mRNA expression (CYP1A2 mRNA [6]): inhibited in a concentration-dependent manner
- effect on TCDD- and DMBA-induced CYP1B1 mRNA expression (CYP1B1 mRNA [7]): inhibited in a concentration-dependent manner
- effect on TCDD- and DMBA-stimulated hnCYP1A1 expression [8]: abrogated the stimulatory effects
- level of activated AhR on co-treatment with TCDD (ChIP) [11]: 2.6 fold

Structure (SMILES): COc1ccc(-c2cc(=S)ss2)cc1 [ADT, 5-[p-methoxyphenyl]-1,2-dithiole-3-thione]
- increases in the phase II enzymes catalase and glutathione reductase [12]: less than 2 fold

Structure (SMILES): CC1=C(CC(=O)O)c2cc(F)ccc2/C1=C\c1ccc([S+](C)[O-])cc1 (stereo not shown) [sulindac]
- inhibition of TCDD (PAH)-induced EROD activity [1]: not inhibited
- induction of EROD activity [1]: 4.45 +/− 0.09 pmoles/min/well

Structure (SMILES): O=C(O)Cc1ccccc1Nc1c(Cl)cccc1Cl [diclofenac]
- inhibition of TCDD (PAH)-induced EROD activity [1]: not inhibited
